Measured values published in ChEMBL document CHEMBL4002555, “Bioactive Pentacyclic Triterpenoids from the Leaves of Cleistocalyx operculatus” (J Nat Prod, 2016).

Columns and labels:
[1] = Cytotoxicity against mouse RAW264.7 cells assessed as growth inhibition at 2 uM after 72 hrs by MTT assay relative to control; type: cell-based; conditions: read-out: GI
NCI-N87 = test: Cytotoxicity against human NCI-N87 cells after 72 hrs by MTT assay; type: functional, cell-based; conditions: NCI-N87, 72 h
How it was run: (§1)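 MTT growth-inhibition assay in human HepG2 hepatocellular, NCI-N87 gastric and MCF-7 breast carcinoma lines, with a doxorubicin positive control. IC50 values are means ± SD from three individual experiments; >10.0 μM was taken as noncytotoxic.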

RAW264.7 [2] = test: Anti-inflammatory activity in mouse RAW264.7 cells assessed as inhibition of LPS-induced TNF-alpha production at 2 uM pretreated for 1 hr followed by LPS stimulation measured after 24 hrs by ELISA relative to control; type: functional
How it was run: (§2)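 LPS-stimulated RAW 264.7 macrophages, with IL-6 and TNF-α production read separately. Test concentrations were 0.4, 2, 10 and 50 μM, and dexamethasone was the reference drug. Results are given as percent inhibition of cytokine production.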

RAW264.7 [3] = test: Anti-inflammatory activity in mouse RAW264.7 cells assessed as inhibition of LPS-induced IL-6 production at 0.4 uM pretreated for 1 hr followed by LPS stimulation measured after 24 hrs by ELISA relative to control; type: functional; how it was run: as §2
RAW264.7 [4] = test: Anti-inflammatory activity in mouse RAW264.7 cells assessed as inhibition of LPS-induced TNF-alpha production at 0.4 uM pretreated for 1 hr followed by LPS stimulation measured after 24 hrs by ELISA relative to control; type: functional; how it was run: as §2
RAW264.7 [5] = test: Anti-inflammatory activity in mouse RAW264.7 cells assessed as inhibition of LPS-induced IL-6 production at 2 uM pretreated for 1 hr followed by LPS stimulation measured after 24 hrs by ELISA relative to control; type: functional; how it was run: as §2
HepG2 = test: Cytotoxicity against human HepG2 cells after 72 hrs by MTT assay; type: functional, cell-based; conditions: HepG2, 72 h; how it was run: as §1
MCF7 = test: Cytotoxicity against human MCF7 cells after 72 hrs by MTT assay; type: functional, cell-based; conditions: MCF7, 72 h; how it was run: as §1
RAW264.7 [6] = test: Anti-inflammatory activity in mouse RAW264.7 cells assessed as inhibition of LPS-induced TNF-alpha production at 10 uM pretreated for 1 hr followed by LPS stimulation measured after 24 hrs by ELISA relative to control; type: functional; how it was run: as §2
RAW264.7 [7] = test: Anti-inflammatory activity in mouse RAW264.7 cells assessed as inhibition of LPS-induced IL-6 production at 50 uM pretreated for 1 hr followed by LPS stimulation measured after 24 hrs by ELISA relative to control; type: functional; how it was run: as §2
[8] = Cytotoxicity against mouse RAW264.7 cells assessed as growth inhibition at 50 uM after 72 hrs by MTT assay relative to control; type: cell-based; conditions: read-out: GI
RAW264.7 [9] = test: Anti-inflammatory activity in mouse RAW264.7 cells assessed as inhibition of LPS-induced TNF-alpha production at 50 uM pretreated for 1 hr followed by LPS stimulation measured after 24 hrs by ELISA relative to control; type: functional; how it was run: as §2
RAW264.7 [10] = test: Anti-inflammatory activity in mouse RAW264.7 cells assessed as inhibition of LPS-induced IL-6 production at 10 uM pretreated for 1 hr followed by LPS stimulation measured after 24 hrs by ELISA relative to control; type: functional; how it was run: as §2

| Structure (SMILES) | inhibition at 72 h, 2 µM [1] [%] | IC50 (NCI-N87) [µM] | inhibition at 2 µM (RAW264.7 [2]) [%] | inhibition at 0.4 µM (RAW264.7 [3]) [%] | inhibition at 0.4 µM (RAW264.7 [4]) [%] | inhibition at 2 µM (RAW264.7 [5]) [%] | IC50 (HepG2) [µM] | IC50 (MCF7) [µM] | inhibition at 10 µM (RAW264.7 [6]) [%] | inhibition at 50 µM (RAW264.7 [7]) [%] | inhibition at 72 h, 50 µM [8] [%] | inhibition at 50 µM (RAW264.7 [9]) [%] | inhibition at 10 µM (RAW264.7 [10]) [%] |
| --- | --- | --- | --- | --- | --- | --- | --- | --- | --- | --- | --- | --- | --- |
| COC(=O)[C@]12CC=C(C)[C@@H](C)[C@@H]1[C@H]1CC[C@@H]3[C@@]4(C)CC[C@H](O)C(C)(C)[C@@H]4CC[C@@]3(C)[C@]1(C(=O)O)CC2 | < 5 | 6.5 | 42.9 | 38.4 | 39.1 | 51 | 3.2 | 4.9 | – | – | – | – | – |
| CC1(C)CC[C@@]23CC[C@]4(C)[C@@](OC2=O)([C@@H]3C1)[C@H]1O[C@H]1[C@@H]1[C@@]2(C)C[C@@H](O)[C@H](O)[C@@](C)(CO)[C@@H]2CC[C@]14C | – | > 10 | < 50 | < 50 | < 50 | < 50 | > 10 | > 10 | < 50 | < 50 | < 5 | < 50 | < 50 |
| CC1(C)CC[C@]2(C(=O)O)CC[C@]3(C)C(=CC(=O)[C@@H]4[C@@]5(C)C[C@@H](O)[C@H](O)[C@@](C)(CO)[C@@H]5CC[C@]43C)[C@@H]2C1 | – | > 10 | < 10 | – | – | 33.8 | > 10 | > 10 | < 10 | 63 | < 5 | 18.8 | 35.2 |
| C=C1CC[C@]2(C(=O)O)CC[C@]3(C)C(=C[C@@H](OC)[C@@H]4[C@@]5(C)C[C@@H](O)[C@H](O)[C@@](C)(CO)[C@@H]5CC[C@]43C)[C@@H]2[C@H]1C | – | > 10 | < 50 | < 50 | < 50 | < 50 | > 10 | > 10 | < 50 | < 50 | < 5 | < 50 | < 50 |
| CO[C@@H]1C=C2[C@@H]3CC(C)(C)CC[C@]3(C(=O)O)CC[C@@]2(C)[C@]2(C)CC[C@@H]3[C@](C)(C[C@@H](O)[C@H](O)[C@@]3(C)CO)[C@@H]12 | – | > 10 | 22 | – | – | 42.3 | > 10 | > 10 | 54.1 | 68.8 | < 5 | 52.8 | 64.8 |
| C=C1CC[C@]2(C(=O)O)CC[C@]3(C)C(=CC(=O)[C@@H]4[C@@]5(C)C[C@@H](O)[C@H](O)[C@@](C)(CO)[C@@H]5CC[C@]43C)[C@@H]2[C@H]1C | – | > 10 | < 50 | < 50 | < 50 | < 50 | > 10 | > 10 | < 50 | < 50 | < 5 | < 50 | < 50 |
